Laboratory results published in ChEMBL document CHEMBL5252634, “Design, synthesis and in vitro cytotoxicity evaluation of indolo-pyrazoles grafted with thiazolidinone as tubulin polymerization inhibitors” (RSC Med Chem, 2023).
Active and inactive are the calls of the source. The rule behind the calls is not given here.

Columns and labels:
[1] = system: HeLa; experiment: Cytotoxicity against human HeLa cells assessed as reduction in cell viability; assay type: functional, cell-based
[2] = biological target: Tubulin; experiment: Inhibition of tubulin polymerization (unknown origin); assay type: cell-based, Homo sapiens
[3] = Cytotoxicity against multidrug resistance human U87 cells assessed as cell growth inhibition; assay type: functional, cell-based, U-87MG ATCC; conditions: U-87 MG
[4] = system: PC-3; experiment: Cytotoxicity against multidrug resistance human PC-3 cells assessed as cell growth inhibition; assay type: functional, cell-based
[5] = system: SK-OV-3; experiment: Cytotoxicity against multidrug resistance human SK-OV-3 cells assessed as cell growth inhibition; assay type: functional, cell-based
[6] = system: HCT-15; experiment: Cytotoxicity against human HCT-15 cells assessed as reduction in cell viability incubated for 4 hrs by MTT assay; assay type: functional, cell-based; conditions: HCT-15, 4 h
[7] = system: HCT-15; experiment: Cytotoxicity against human HCT-15 cells assessed as reduction in cell viability; assay type: functional, cell-based
[8] = system: SK-MEL-28; experiment: Induction of apoptosis in human SK-MEL-28 cells assessed as reduction in live cells at 1.73 to 6.92 uM after 48 hrs by phase contrast microscopic analysis; assay type: functional, cell-based; conditions: dose 1.73-6.92 µM
Summary of the method: (§1)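 SK-MEL-28 cells plated at 1×10^6 cells/mL, allowed to adhere overnight, then exposed to several concentrations for 48 h. Bright-field imaging at 20X to score cell shrinkage, deformation and viable cell number.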

[9] = Cytotoxicity against human BEAS-2B cells assessed as reduction in cell viability measured after 48 hrs by MTT assay; assay type: toxicity, cell-based
Summary of the method: (§2)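 Cells kept in medium with 10% FBS and 1% antibiotic–antimycotic at 37 °C, 5% CO2. Seeded at 3000–4000 cells/well, grown overnight, then given fresh medium with a range of concentrations (diluted from 10 mM DMSO stocks) for 48 h. MTT (0.5 mg/mL) added for 3–4 h at 37 °C. Formazan dissolved in DMSO and absorbance read at 570 nm.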

[10] = Selectivity index, ratio of IC50 for cytotoxicity against human BEAS-2B cells to IC50 for cytotoxicity against human A549 cells; assay type: functional
[11] = system: SK-MEL-28; experiment: Induction of cell cycle arrest in human SK-MEL-28 cells assessed as accumulation of cells at G2/M phase at 3.46 uM incubated for 48 hrs by flow cytometry (reference value: 13.14%); assay type: functional
[12] = system: SK-MEL-28; experiment: Induction of apoptosis in human SK-MEL-28 cells assessed as early apoptotic cells measured after 48 hrs by annexin-V-FITC/PI double staining based flow cytometric analysis; assay type: functional, cell-based; conditions: dose 1.73-6.92 µM
Summary of the method: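 1×10^6 SK-MEL-28 cells treated at various concentrations for 48 h. Cells trypsinized with supernatant retained and washed twice in ice-cold PBS. Stained with annexin V-FITC and PI in binding buffer for 15 min at room temperature in the dark, kept on ice, and analysed by flow cytometry.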

[13] = system: SK-MEL-28; experiment: Induction of cell cycle arrest in human SK-MEL-28 cells assessed as accumulation of cells at G0/G1 phase at 6.92 uM incubated for 48 hrs by flow cytometry (reference value: 79.59%); assay type: functional
[14] = system: SK-MEL-28; experiment: Induction of cell cycle arrest in human SK-MEL-28 cells assessed as accumulation of cells at G0/G1 phase at 1.73 uM incubated for 48 hrs by flow cytometry (reference value: 79.59%); assay type: functional
[15] = system: SK-MEL-28; experiment: Induction of apoptosis in human SK-MEL-28 cells assessed as increase in ROS level incubated for 48 hrs by DCFDA staining based fluorescence microscopic assay; assay type: functional, cell-based; conditions: dose 1.73-6.92 µM
Summary of the method: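 SK-MEL-28 seeded at 1×10^6 cells/well and treated at several concentrations for 48 h at 37 °C. DCFDA (10 µM) loaded for 30 min at 37 °C, excess washed off with PBS, and green DCF fluorescence imaged (ex 498/em 530 nm), 20X.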

[16] = system: SK-MEL-28; experiment: Induction of apoptosis in human SK-MEL-28 cells assessed as morphological changes measured after 48 hrs by AO/EB staining based microscopic analysis; assay type: functional, cell-based; conditions: dose 1.73-6.92 µM
Summary of the method: (§3)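 SK-MEL-28 plated at 1×10^6 cells/mL and treated at several concentrations for 48 h. Acridine orange and ethidium bromide added at 10 µg/ml, and cells imaged at once by fluorescence microscopy (ex 488/em 550 nm), 20X.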

[17] = system: SK-MEL-28; experiment: Induction of apoptosis in human SK-MEL-28 cells assessed as cellular shrinkage at 1.73 to 6.92 uM after 48 hrs by phase contrast microscopic analysis; assay type: functional, cell-based; conditions: dose 1.73-6.92 µM; summary of the method: as §1
[18] = system: SK-MEL-28; experiment: Induction of cell cycle arrest in human SK-MEL-28 cells assessed as accumulation of cells at S phase at 1.73 uM incubated for 48 hrs by flow cytometry (reference value: 6.34%); assay type: functional
[19] = biological target: Tubulin (Homo sapiens) (UniProt P68371+Q9H4B7+P0DPH7+P68366+Q13509+Q71U36+P04350+Q3ZCM7+P07437+P68363+Q9BQE3+Q6PEY2+Q13885+Q9BVA1+Q9BUF5); experiment: Inhibition of tubulin polymerization (unknown origin) at 1.73 to 6.92 uM measured after 1 hr relative to control; assay type: protein-complex assay; conditions: dose 1.73-6.92 µM
Summary of the method: (§4)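 Fluorescence-based tubulin polymerization kit: tubulin, GTP and tubulin glycerol buffer mixed and added to compound (from 10x stocks), enhancer and inhibitor reference standards, and blanks in a plate prewarmed to 37 °C. Read kinetically for 1 h at ex 360/em 450 nm.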

[20] = system: SK-MEL-28; experiment: Induction of apoptosis in human SK-MEL-28 cells assessed as horseshoe-shaped nucleus at 1.73 to 6.92 uM incubated for 48 hrs by DAPI staining based fluorescence microscopy; assay type: functional, cell-based; conditions: dose 1.73-6.92 µM
Summary of the method: (§5)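 SK-MEL-28 exposed 48 h, then PBS-washed, fixed in 4% paraformaldehyde, permeabilized with 0.1% Triton X for 15 min and stained with 10 µg/mL DAPI. Nuclei viewed by fluorescence (ex 359/em 461 nm), 20X, with untreated controls.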

[21] = system: SK-MEL-28; experiment: Induction of cell cycle arrest in human SK-MEL-28 cells assessed as accumulation of cells at G2/M phase at 1.73 uM incubated for 48 hrs by flow cytometry (reference value: 13.14%); assay type: functional
[22] = system: B16-F10; experiment: Cytotoxicity against mouse B16-F10 cells assessed as reduction in cell viability measured after 48 hrs by MTT assay; assay type: functional, cell-based; conditions: B16-F10, 48 h; summary of the method: as §2
[23] = system: A549; experiment: Cytotoxicity against human A549 cells assessed as reduction in cell viability measured after 48 hrs by MTT assay; assay type: functional, cell-based; conditions: A549, 48 h; summary of the method: as §2
[24] = Selectivity index, ratio of IC50 for cytotoxicity against human BEAS-2B cells to IC50 for cytotoxicity against human HCT-116 cells; assay type: functional
[25] = system: SK-MEL-28; experiment: Induction of cell cycle arrest in human SK-MEL-28 cells assessed as accumulation of cells at S phase at 6.92 uM incubated for 48 hrs by flow cytometry (reference value: 6.34%); assay type: functional
[26] = system: SK-MEL-28; experiment: Induction of apoptosis in human SK-MEL-28 cells assessed as nuclear condensation at 1.73 to 6.92 uM incubated for 48 hrs by DAPI staining based fluorescence microscopy; assay type: functional, cell-based; conditions: dose 1.73-6.92 µM; summary of the method: as §5
[27] = system: SK-MEL-28; experiment: Potency index, ratio of sunitinib IC50 to test compound IC50 for cytotoxicity against human SK-MEL-28 cells assessed as reduction in cell viability measured after 48 hrs by MTT assay; assay type: functional
[28] = system: SK-MEL-28; experiment: Induction of cell cycle arrest in human SK-MEL-28 cells assessed as accumulation of cells at G0/G1 phase at 3.46 uM incubated for 48 hrs by flow cytometry (reference value: 79.59%); assay type: functional
[29] = system: SK-MEL-28; experiment: Induction of apoptosis in human SK-MEL-28 cells assessed as budding nucleus at 1.73 to 6.92 uM incubated for 48 hrs by DAPI staining based fluorescence microscopy; assay type: functional, cell-based; conditions: dose 1.73-6.92 µM; summary of the method: as §5
[30] = system: SK-MEL-28; experiment: Induction of cell cycle arrest in human SK-MEL-28 cells assessed as accumulation of cells at G2/M phase at 6.92 uM incubated for 48 hrs by flow cytometry (reference value: 13.14%); assay type: functional
[31] = system: SK-MEL-28; experiment: Induction of apoptosis in human SK-MEL-28 cells assessed as blebbing nucleus at 1.73 to 6.92 uM incubated for 48 hrs by DAPI staining based fluorescence microscopy; assay type: functional, cell-based; conditions: dose 1.73-6.92 µM; summary of the method: as §5
[32] = Selectivity index, ratio of IC50 for cytotoxicity against human BEAS-2B cells to IC50 for cytotoxicity against mouse B16-F10 cells; assay type: functional
[33] = system: SK-MEL-28; experiment: Cytotoxicity against human SK-MEL-28 cells assessed as reduction in cell viability measured after 48 hrs by MTT assay; assay type: functional, cell-based; conditions: SK-MEL-28, 48 h; summary of the method: as §2
[34] = system: SK-MEL-28; experiment: Induction of apoptosis in human SK-MEL-28 cells assessed as cell membrane disruption at 1.73 to 6.92 uM incubated for 48 hrs by AO/EB staining based fluorescence microscopy; assay type: functional; conditions: dose 1.73-6.92 µM; summary of the method: as §3
[35] = system: SK-MEL-28; experiment: Induction of apoptosis in human SK-MEL-28 cells assessed as apoptotic body formation at 1.73 to 6.92 uM incubated for 48 hrs by AO/EB staining based fluorescence microscopy; assay type: functional, cell-based; conditions: dose 1.73-6.92 µM; summary of the method: as §3
[36] = system: SK-MEL-28; experiment: Induction of apoptosis in human SK-MEL-28 cells assessed as increase in red fluorescence at 1.73 to 6.92 uM incubated for 48 hrs by AO/EB staining based fluorescence microscopy; assay type: functional, cell-based; conditions: dose 1.73-6.92 µM; summary of the method: as §3
[37] = system: HCT-116; experiment: Cytotoxicity against human HCT-116 cells assessed as reduction in cell viability measured after 48 hrs by MTT assay; assay type: functional, cell-based; conditions: HCT-116, 48 h; summary of the method: as §2
[38] = system: SK-MEL-28; experiment: Induction of apoptosis in human SK-MEL-28 cells assessed as change in cell shape at 1.73 to 6.92 uM after 48 hrs by phase contrast microscopic analysis; assay type: functional, cell-based; conditions: dose 1.73-6.92 µM; summary of the method: as §1
[39] = Selectivity index, ratio of IC50 for cytotoxicity against human BEAS-2B cells to IC50 for cytotoxicity against human SK-MEL-28 cells; assay type: functional
[40] = system: SK-MEL-28; experiment: Induction of cell cycle arrest in human SK-MEL-28 cells assessed as accumulation of cells at S phase at 3.46 uM incubated for 48 hrs by flow cytometry (reference value: 6.34%); assay type: functional
[41] = biological target: Tubulin; experiment: Inhibition of tubulin polymerization (unknown origin) at 1.73 to 6.92 uM measured after 1 hr; assay type: protein-complex assay, Homo sapiens; summary of the method: as §4
[42] = system: SK-MEL-28; experiment: Induction of apoptosis in human SK-MEL-28 cells assessed as nucleus fragmentation at 1.73 to 6.92 uM incubated for 48 hrs by DAPI staining based fluorescence microscopy; assay type: functional, cell-based; conditions: dose 1.73-6.92 µM; summary of the method: as §5

COc1cc(NC(=O)/C=C/c2cc(-c3cc(OC)c(OC)c(OC)c3)n[nH]2)cc(OC)c1OC
IC50 [1]: 400 nM

CCOc1ccc(-c2n[nH]cc2-c2cc(OC)c(OC)c(OC)c2)cc1
IC50 [2]: 350 nM

O=C(Nc1ccncc1)C(=O)c1cn(Cc2ccc(Cl)cc2)c2ccccc12 [INDIBULIN]
IC50 [3]: 77 nM | IC50 [4]: 64 nM | IC50 [5]: 36 nM

COc1ccc(CC/N=C2/NC(=O)/C(=C\c3c[nH]c4ccc(Br)cc34)S2)cc1
IC50 [6]: 920 nM | IC50 [7]: 920 nM

O=C1CS/C(=N\c2cc(-c3c[nH]c4ccccc34)nn2-c2cccc(Cl)c2)N1
Activity [8]: Active | IC50 at 48 h [9]: 15.9 µM | Ratio IC50 [10]: 1.38 | Activity [11]: 16.11% | Activity [12]: Dose-Dependent Effect | Activity [13]: 77.01% | Activity [14]: 77.35% | Activity [15]: Dose-Dependent Effect | Activity [16]: Dose-Dependent Effect | Activity [17]: Active | Activity [18]: 6.73% | inhibition [19]: 60% | Activity [20]: Active | Activity [21]: 14.31% | IC50 [22]: 10.8 µM | IC50 [23]: 11.5 µM | Ratio IC50 [24]: 1.76 | Activity [25]: 5.7% | Activity [26]: Active | Ratio IC50 [27]: 1.5 | Activity [28]: 77.33% | Activity [29]: Active | Activity [30]: 16.39% | Activity [31]: Active | Ratio IC50 [32]: 1.47 | IC50 [33]: 3.46 µM | Activity [34]: Active | Activity [35]: Active | Activity [36]: Active | IC50 [37]: 9.02 µM | Activity [38]: Active | Ratio IC50 [39]: 4.59 | Activity [40]: 6.73% | IC50 [41]: < 1730 nM | Activity [42]: Active
